Statin myotox sup: protects C2C12 myotubes from simvastatin toxicity. rescue of ATP level, % at 7.49 µM. actives 0.78% (n = 330,000). ATP luminescence, 48 h; scaled: DMSO 0, geranylgeraniol control 100;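 active = mean ATP rescue above about 67%, or every replicate alone reaching that limit, limit read from the data, passing the limit was not always enough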;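 note: myotubes were challenged with 10 µM simvastatin during compound exposure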
A3G deaminase: blocks human APOBEC3G single-stranded DNA deamination | actives 0.28% (n = 330,000) | recombinant A3G, ssDNA deamination FAM/TAMRA fluorescence | AID 493012 | inhibition, % at 20 µM | Q9HC16;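 active = inhibition of at least 40% at 20 µM, with no more than 30% in the related APOBEC3A deaminase screen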;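 note: plate controls were DMSO wells with A3G for no effect and wells lacking A3G enzyme for full effect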
ASAP1 GAP inh: ASAP1 ArfGAP inhibition; Q9ULH1; ASAP1-stimulated ARF1 GTP hydrolysis, GDP FP detection; inhibition, % at 16.5 µM; actives 0.19% (n = 360,000); AID 624377; in the data active = inhibition above about 25%;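 note: 0% = vehicle with enzyme and substrate and 100% = no enzyme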
Target sequence (Q9ULH1 325-724 limits assumed): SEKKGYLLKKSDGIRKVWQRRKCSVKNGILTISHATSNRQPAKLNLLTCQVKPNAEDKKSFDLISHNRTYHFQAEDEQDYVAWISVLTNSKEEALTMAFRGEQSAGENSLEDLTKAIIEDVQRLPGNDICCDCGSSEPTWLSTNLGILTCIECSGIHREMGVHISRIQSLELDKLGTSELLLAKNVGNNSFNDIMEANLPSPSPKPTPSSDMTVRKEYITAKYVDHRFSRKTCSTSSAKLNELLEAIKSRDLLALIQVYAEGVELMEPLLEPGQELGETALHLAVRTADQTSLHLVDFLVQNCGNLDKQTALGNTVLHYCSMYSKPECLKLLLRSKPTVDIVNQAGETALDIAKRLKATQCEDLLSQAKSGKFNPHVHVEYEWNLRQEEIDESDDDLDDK
SUMO Mot1 rescue: inhibitors of SUMOylation pathway: yeast Mot1-301 growth rescue; growth rescue, % at 18.8 µM; S. cerevisiae Mot1-301 growth rescue, ATP luminescence, 38.5C; percent above DMSO median, 100 means doubled; actives 1% (n = 320,000);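 active = every valid replicate shows activation above 250% relative to neutral control wells; inactive = the rest, any valid replicate at or below 250%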;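 note: OY570 slx delta 5 strain wells were the positive control but not used for scaling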
A3A deaminase: inhibitors of human APOBEC3A DNA deaminase; P31941; recombinant A3A, FAM/TAMRA ssDNA deamination fluorescence; inhibition, % at 20 µM; actives 0.41% (n = 330,000); AID 493011;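 active = at least 40% inhibition at 20 µM here, with at most 30% in a related deaminase screen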;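 note: plate controls were A3A with DMSO for no effect and wells lacking A3A enzyme for full effect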
Target sequence (P31941 whole entry, looked up): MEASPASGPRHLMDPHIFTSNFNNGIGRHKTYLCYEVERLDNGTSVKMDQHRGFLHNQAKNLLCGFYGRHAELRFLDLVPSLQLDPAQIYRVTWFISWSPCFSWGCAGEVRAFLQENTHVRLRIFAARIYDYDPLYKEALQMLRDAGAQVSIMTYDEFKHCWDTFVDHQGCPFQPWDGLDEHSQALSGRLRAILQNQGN
ARFGAP1 inhibitor: inhibits rat ARF GTPase activating protein 1; Arfgap1-stimulated ARF1 GTP hydrolysis, GDP FP detection; inhibition, % at 16.5 µM; actives 0.26% (n = 360,000); Q62848; AID 651572;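 active = inhibition above a per-plate limit, mean inhibition of low control wells plus 3 SD, cut at about 25% in these data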;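 note: 0% = DMSO wells with enzyme and 100% = wells lacking Arfgap1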
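System: truncated rat Arfgap1 GAP domain / Benchmarks: high control wells lacking Arfgap1, low control full reaction with DMSO / Times: compound-enzyme preincubation 20 min, reaction 120 min, detection 60 min, 25 °C / Repeats: one replicate per compound / Also added: human ARF1(Δ1-17)-GTP substrate / Measured by: Tracer-displacement fluorescence polarization with EDTA stop, 620/688 nm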
Yeast Mot1 SUMO: inhibits SUMO pathway, affecting Mot1-301 yeast growth; 2,300 tested, under 10 active; shares compounds with SUMO Mot1 rescue; S. cerevisiae Mot1-301 galactose growth, ATP luminescence, 24 h; -100 = growth of slx-deleted rescue strain; growth activity, percent, % at 42 µM;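 active = Signal drops as the depositor expects, and the fitted half-maximal dose is no more than ten times the top valid tested dose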;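 note: more negative values mean stronger growth rescue toward the control strain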
* hit, by the source's call; ? = inconclusive; / = no result given; + = active, no number. Compounds with a hit are over-represented: about 2.1% of the library has one in this group of screens.

SMILES	Statin myotox sup	A3G deaminase	ASAP1 GAP inh	SUMO Mot1 rescue	A3A deaminase	ARFGAP1 inhibitor	Yeast Mot1 SUMO
CO[C@H](CN(C)C(=O)c1cnccn1)[C@@H](C)CN([C@H](C)CO)S(=O)(=O)c1ccc(Cl)cc1	-2.6	/	/	/	/	/	/
O=C(C[C@H]1C[C@H]2c3cc(NC(=O)Cc4ccncc4)ccc3O[C@H]2[C@H](CO)O1)NCc1cccc(F)c1	-6.7	/	/	/	/	/	/
COc1nc(-c2ccccc2)ccc1-c1noc(-c2ccccc2)n1	-9.2	-1.6	3.8	558.0*	-0.2	-2.1	0.4
O=C(Nc1ccc2c(c1)OCO2)N[C@@H]1CC[C@H](CCNC(=O)C2CCCCC2)O[C@H]1CO	7.8	/	/	/	/	/	/
O=C1NC(c2ccccc2)C(C(=O)c2cccs2)C(O)(C(F)(F)F)N1 (stereo not given)	60.2	-3.1	-7.5	374.4*	-2.7	-7.9	-0.4
CCC(C)(C(=O)NC1CCCCC1)N(C(=O)c1ccccn1)c1ccccc1 (stereo not given)	/	-4.2	-0.4	6.0	-2.9	-6.9	/
CCCCC(=O)Nc1cc(OC)c(NC(=O)C2CCCCC2)cc1OC	2.0	-1.2	13.7	711.2*	-1.9	0.0	0.3
CCC(C)NCCCCOc1cc(C)cc(C(C)C)c1 (stereo not given)	/	-9.5	5.7	401.4*	2.0	-0.2	-0.1
Nn1c(Nc2ccccc2)nc2sc3c(c2c1=O)CCCC3	/	-12.2	8.4	4.3	-8.4	10.6	/
CCOC(=O)c1ccc(NC(=O)c2nc[nH]c2C(=O)N2CCc3ccccc3C2)cc1	6.4	-9.9	8.9	371.0*	-5.3	5.5	0.3
CCOc1ccccc1/C=N\Nc1cnn(Cc2ccccc2)c(=O)c1Cl	/	2.9	-6.6	+	4.0	4.1	0.1
N#CCC(=O)NNC(=S)NC(=O)C(c1ccccc1)c1ccccc1	/	-6.7	-8.6	-9.0	-0.3	-5.8	/
CC(=O)c1cccc(CN2CCCC(N3CCN(c4ccccc4F)CC3)C2)c1 (stereo not given)	2.7	-2.4	4.2	796.2*	1.7	-0.3	-0.4
COc1ccc(-c2csc(NC(=O)CCS(=O)(=O)c3ccccc3)n2)c(OC)c1	2.4	-7.0	4.6	454.1*	-3.1	7.3	-0.1
O=C1NC(=O)N(Cc2ccccc2)C1=O	3.6	-3.7	-4.0	+	-0.3	-6.8	0.8
O=C(Nc1ccc2c(c1)oc1ccccc12)C1CC1	-27.1	-4.5	7.6	+	-1.8	0.3	-0.4
O=c1[nH]c(=O)n(C2CCCO2)cc1Br (stereo not given)	-15.0	-3.9	13.4	678.4*	-2.7	-3.1	0.5
CCn1cc(C(=O)N2CCN(c3ccc(OC)cc3)CC2)c(=O)c2cc(S(=O)(=O)N3CCOCC3)ccc21	0.2	-4.1	-4.3	798.4*	-2.6	9.5	-0.9
CCNC(=O)C1CC(=O)N(Cc2ccc3c(c2)OCO3)C(=Nc2ccc(F)cc2)S1 (stereo not given)	?	-4.8	-3.2	780.6*	-1.8	-0.7	0.6
Cc1ccc(-n2nnnc2SCC#N)cc1	/	-0.4	-1.2	715.5*	-1.3	2.3	0.5
O=C(C[C@H]1C=C[C@H](NS(=O)(=O)c2ccc(F)cc2)[C@H](CO)O1)NCCN1CCCCC1	-1.4	/	/	/	/	/	/
O=c1[nH]cnc2sc3c(c12)CCC3	6.8	-7.5	-5.2	625.8*	-8.5	-2.7	-0.2
Cc1ccc(-n2nc3c(=O)n(CCCC(=O)NCc4cccc(F)c4)nc(C)c3c2C)cc1	-17.5	-3.5	-15.3	597.4*	-2.6	10.0	-0.1
CC(C)Cc1nnc(NC(=O)CCC(=O)Nc2ccccc2)s1	9.7	-3.8	-4.2	-7.5	-2.9	-1.8	/
C[C@H]1CN([C@@H](C)CO)C(=O)c2cc(NC(=O)C3CC3)ccc2O[C@H]1CN(C)Cc1ccncc1	35.4	/	/	/	/	/	/
SMILES	Statin myotox sup	A3G deaminase	ASAP1 GAP inh	SUMO Mot1 rescue	A3A deaminase	ARFGAP1 inhibitor	Yeast Mot1 SUMO
COc1ccc(C#Cc2cnc3c(c2)C(=O)N([C@H](C)CO)C[C@H](C)[C@H](CN(C)C(=O)Nc2cccc(OC)c2)O3)cc1	9.6	/	/	/	/	/	/
Cc1nnc2n(C)c(=O)c3c4c(sc3n12)COC(C)(C)C4	/	-1.5	5.9	-4.0	-1.8	8.6	/
COc1ccc(NC(=O)N[C@H]2CC[C@H](CCn3cc(C4(O)CCCC4)nn3)O[C@@H]2CO)cc1	6.9	/	/	/	/	/	/
Cn1c(SCC(=O)Nc2nnc(-c3ccccc3)o2)nnc1C1CC1	6.1	-7.0	4.3	544.6*	-6.4	-5.2	-0.2
COCC(=O)Nc1ccc2c(c1)C(=O)N(C)C[C@H](OC)[C@H](C)CN(C(=O)NC(C)C)[C@H](C)CO2	8.5	/	/	/	/	/	/
COc1cc(C(c2c(C)[nH][nH]c2=O)c2c(C)[nH][nH]c2=O)cc(OC)c1OC	/	-8.2	2.2	674.1*	-3.0	-3.9	0.0
Cc1noc(C)c1NC(=O)N(C)C[C@@H]1Oc2ncc(C#CC3CCCC3)cc2C(=O)N([C@@H](C)CO)C[C@H]1C	17.9	/	/	/	/	/	/
Cc1nn2c(N3CCOCC3)cc(C(C)C)nc2c1-c1ccccc1	-4.8	-5.1	-11.0	10.3	1.8	4.2	/
O=C(NCCCN1CCOCC1)C1CCC(=O)N1CCc1ccccc1 (stereo not given)	0.2	-6.0	12.1	407.9*	-2.5	-2.6	-0.8
Cc1ccc(-c2c3c(=O)n(C)c(=O)n(C)c3cn2Cc2cccnc2)cc1	9.0	-2.7	3.3	220.7	-1.1	-8.0	/
C[C@H]1CN([C@@H](C)CO)C(=O)c2cc(C#CCc3ccccc3)cnc2O[C@@H]1CN(C)C(=O)C1CCOCC1	-7.6	/	/	/	/	/	/
O=C(COC(=O)COc1ccccc1Cl)Nc1ccccc1OC(F)F	4.2	-11.8	-9.0	577.8*	-7.1	3.5	0.8
COc1ccc(OC(=O)c2ccc(Cl)cc2)c(C(C)=O)c1	/	-3.8	0.5	407.5*	-0.4	5.0	0.0
COC(=O)C[C@H]1CC[C@@H]2[C@@H](COc3ccc(NC(=O)c4ccc(F)cc4)cc3C(=O)N2C)O1	-8.6	/	/	/	/	/	/
CC(C)N1C(=O)CCC1C(=O)N1CCN(c2ccc(F)cc2)CC1 (stereo not given)	0.1	-8.2	0.8	3.5	-1.1	-2.9	/
Nc1ccc(Oc2ccccc2-c2ccccc2)cc1	/	5.9	-8.6	445.7*	7.5	7.7	1.4
CCOC(=O)c1c(C)[nH]c(O)c1C=Nc1ccccc1	6.5	-1.1	2.7	882.9*	-2.0	-5.1	-0.3
O=C1C2CCCCN2C(=O)N1CCCCN1CCN(c2ccccc2Oc2ccccc2)CC1 (stereo not given)	8.6	-6.4	0.5	431.4*	-3.6	4.0	0.0
O=C(C[C@@H]1CC[C@@H]2[C@H](COC[C@@H](O)CN2Cc2nccs2)O1)NCc1ccc(Cl)cc1	-0.5	/	/	/	/	/	/
CCNC(=O)C[C@H]1C=C[C@@H](NC(=O)C2CC2)[C@@H](CO)O1	4.7	/	/	/	/	/	/
COc1cc(/C=C(\NC(=O)c2ccccc2)C(=O)Nc2nccs2)ccc1OC(C)=O	-3.5	-8.3	-1.4	395.1*	-3.9	-14.6	0.4

From PubChem BioAssay
